# Source: ChEMBL document CHEMBL1667864, “Synthesis and biological assay of 4-aryl-6-chloro-quinoline derivatives as novel non-nucleoside anti-HBV agents” (Bioorg Med Chem, 2011)
# Experiments:
# [1] = Selectivity index, CC50 for human HepG 2.215 cells to IC50 for HBV infected in human HepG 2.215 cells assessed as inhibition of DNA replication; assay type: functional
# Outline: (§1)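 SI calculated as CC₅₀ (concentration killing 50% of HepG 2.2.15 cells) divided by IC₅₀ (50% inhibition of HBV DNA replication, HBeAg or HBsAg secretion).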
# Hepatitis B virus [2] = test: Antiviral activity against HBV infected in human HepG 2.215 cells assessed as inhibition of HBsAg secretion by ELISA; assay type: functional, organism-based; conditions: HepG2.2.15
# Hepatitis B virus [3] = test: Antiviral activity against HBV infected in human HepG 2.215 cells assessed as inhibition of DNA replication by RT-PCR analysis; assay type: functional, organism-based; conditions: HepG2.2.15
# Outline: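 HepG 2.2.15 cells were seeded at 5 × 10⁵ per well, with medium changed every 2 days. After 6 days, compounds were added and fresh medium was fed every other day for another 6 days. Total DNA was isolated from collected cells, and HBV DNA was quantified by real-time PCR. IC₅₀ is the concentration giving 50% inhibition of HBV DNA replication.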
# [4] = Cytotoxicity against human HepG2(2.2.15) cells; assay type: cell-based
# Hepatitis B virus [5] = test: Antiviral activity against HBV infected in human HepG 2.215 cells assessed as inhibition of HBeAg secretion by ELISA; assay type: functional, organism-based; conditions: HepG2.2.15
# [6] = Selectivity index, CC50 for human HepG 2.215 cells to IC50 for HBV infected in human HepG 2.215 cells assessed as inhibition of HBeAg secretion; assay type: functional; outline: as §1
# [7] = Selectivity index, CC50 for human HepG 2.215 cells to IC50 for HBV infected in human HepG 2.215 cells assessed as inhibition of HBsAg secretion; assay type: functional; outline: as §1
Structure (SMILES),Selectivity Index [1],IC50 (Hepatitis B virus [2]),IC50 (Hepatitis B virus [3]),CC50 [4],IC50 (Hepatitis B virus [5]),Selectivity Index [6],Selectivity Index [7]
ClCCc1c(Cl)nc2ccc(Cl)cc2c1-c1ccccc1Cl,>73.8,> 1400 µM,19 µM,> 1400 µM,> 1400 µM,,
CS(=O)(=O)OCCc1c(OS(C)(=O)=O)nc2ccc(Cl)cc2c1-c1ccccc1Cl,118.2,16.5 µM,6.8 µM,804 µM,367 µM,2.2,48.6
CC(=O)OCCc1c(Cl)nc2ccc(Cl)cc2c1-c1ccccc1Cl,19.1,147 µM,6.1 µM,116 µM,70.9 µM,<1,<1
COc1nc2ccc(Cl)cc2c(-c2ccccc2Cl)c1CCO,20.5,66.3 µM,6.9 µM,141 µM,> 2710 µM,<1,2.1
OCCc1c(Cl)nc2ccc(Cl)cc2c1-c1ccccc1Cl,4.3,45.3 µM,9.8 µM,42.5 µM,11.3 µM,3.8,<1
CS(=O)(=O)OCCc1c(Cl)nc2ccc(Cl)cc2c1-c1ccccc1Cl,,1020 µM,> 882 µM,882 µM,647 µM,>1.4,<1
[N-]=[N+]=NCCc1c(Cl)nc2ccc(Cl)cc2c1-c1ccccc1Cl,>151.4,> 2510 µM,16.6 µM,> 2510 µM,> 2510 µM,,
[N-]=[N+]=NCCc1c(N=[N+]=[N-])nc2ccc(Cl)cc2c1-c1ccccc1Cl,>551.2,> 2480 µM,4.5 µM,> 2480 µM,> 2480 µM,,
CC(C)(C)[Si](OCCc1c(OCc2c(F)cccc2F)nc2ccc(Cl)cc2c1-c1ccccc1Cl)(c1ccccc1)c1ccccc1,,> 1870 µM,> 1870 µM,> 1870 µM,> 1870 µM,,
CC(C)(C)[Si](OCCc1c(OCc2c(Cl)cccc2Cl)nc2ccc(Cl)cc2c1-c1ccccc1Cl)(c1ccccc1)c1ccccc1,,> 1030 µM,> 1030 µM,> 1030 µM,> 1030 µM,,
OCCc1c(OCc2c(F)cccc2F)nc2ccc(Cl)cc2c1-c1ccccc1Cl,22.7,43.5 µM,4.8 µM,109 µM,1630 µM,<1,2.5
OCCc1c(OCc2c(Cl)cccc2Cl)nc2ccc(Cl)cc2c1-c1ccccc1Cl,2.2,18.2 µM,17.7 µM,38.5 µM,12.2 µM,3.2,2.1
CC(C)(C)[Si](OCCc1c(OS(=O)(=O)C(F)(F)F)nc2ccc(Cl)cc2c1-c1ccccc1Cl)(c1ccccc1)c1ccccc1,,454 µM,> 1560 µM,> 1560 µM,767 µM,2,>3.4
CC(C)(C)[Si](OCCc1c(N2CCCCC2)nc2ccc(Cl)cc2c1-c1ccccc1Cl)(c1ccccc1)c1ccccc1,>143.7,> 969 µM,6.7 µM,> 969 µM,> 969 µM,,
CC(C)(C)[Si](OCCc1c(N2CCOCC2)nc2ccc(Cl)cc2c1-c1ccccc1Cl)(c1ccccc1)c1ccccc1,,> 1200 µM,> 1200 µM,> 1200 µM,> 1200 µM,,
CC(C)(C)[Si](OCCc1c(N2CCNCC2)nc2ccc(Cl)cc2c1-c1ccccc1Cl)(c1ccccc1)c1ccccc1,<4.43,18.8 µM,42.8 µM,< 18.8 µM,> 1170 µM,<1,<1
CC(C)(C)[Si](OCCc1c(Nn2nnc3ccccc32)nc2ccc(Cl)cc2c1-c1ccccc1Cl)(c1ccccc1)c1ccccc1,>284.5,> 1250 µM,4.4 µM,> 1250 µM,> 1250 µM,,
OCCc1c(N2CCCCC2)nc2ccc(Cl)cc2c1-c1ccccc1Cl,1,37.5 µM,151 µM,155 µM,50 µM,3.1,4.1
OCCc1c(N2CCOCC2)nc2ccc(Cl)cc2c1-c1ccccc1Cl,,323 µM,> 1590 µM,> 1590 µM,> 1590 µM,,>4.9
OCCc1c(N2CCNCC2)nc2ccc(Cl)cc2c1-c1ccccc1Cl,,> 5 µM,> 5 µM,< 5 µM,> 5 µM,<1,<1
OCCc1c(Nn2nnc3ccccc32)nc2ccc(Cl)cc2c1-c1ccccc1Cl,10,37.7 µM,8.3 µM,82.4 µM,111 µM,<1,2.2
O=c1[nH]c2ccc(Cl)cc2c(-c2ccccc2Cl)c1CCO,5.4,70.2 µM,72.1 µM,388 µM,340 µM,1.1,5.5
C[C@H](Cn1cnc2c(N)ncnc21)OCP(=O)(O)O [TENOFOVIR ANHYDROUS],>3222,1450 µM,0.54 µM,> 1740 µM,,>1.5,>1.2
